Active and inactive are the calls of the source. The rule behind the calls is not given here.
Tests used:
[1] = target: T1, L-lactate dehydrogenase A chain (Homo sapiens, UniProt P00338); assay: Inhibition of recombinant human LDHA using sodium pyruvate as substrate preincubated for 5 mins followed by diaphorase/resazurin addition and measured after 20 mins by fluorescence based assay
Sus scrofa = species on record: Sus scrofa; assay: Inhibition of porcine heart MDH using malic acid as substrate preincubated for 10 mins followed by substrate addition and measured after 5 mins by resazurin based fluorescence based assay; settings: time 15.0 min
MIA PaCa-2 = assay: Cytotoxicity against human MIA PaCa-2 cells assessed as reduction in cell viability after 48 hrs by CellTiter-Glo assay; type: functional, cell-based; settings: MIA PaCa-2, 48 h
[2] = target: T1, L-lactate dehydrogenase A chain; assay: Inhibition of GS[HiBiT]GS-tagged LDHA (unknown origin) expressed in HEK-293T cells measured after 1 hr by […]; type: cell-based
In short: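 HEK293T cells were transiently transfected for 24 h with CMV-driven LDHA carrying a C-terminal GS[HiBiT]GS tag, then reseeded at 2500 cells/well in DPBS with Ca/Mg and 1 g/L glucose. […] Cells were lysed with NP40, and 11S (100 nM final) plus furimazine was added.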

[3] = target: L-lactate dehydrogenase B chain (Homo sapiens) (UniProt P07195); assay: Inhibition of recombinant human LDHB using sodium pyruvate as substrate preincubated for 5 mins followed by diaphorase/resazurin addition and measured after 20 mins by fluorescence based assay
[4] = target: T1, L-lactate dehydrogenase A chain; assay: Inhibition of LDHA in human A673 cells assessed as decrease in lactate production incubated for 2 hrs by lactate oxidase-coupled fluorescence based assay; type: cell-based
[5] = target: T1, L-lactate dehydrogenase A chain; assay: Inhibition of LDHA in human MIA PaCa-2 cells assessed as decrease in lactate production incubated for 2 hrs by lactate oxidase-coupled fluorescence based assay; type: cell-based
A673 = assay: Cytotoxicity against human A673 cells assessed as reduction in cell viability after 48 hrs by CellTiter-Glo assay; type: functional, cell-based; settings: A673, 48 h

Sequence of L-lactate dehydrogenase B chain (Homo sapiens) (P07195 2-334 limits assumed): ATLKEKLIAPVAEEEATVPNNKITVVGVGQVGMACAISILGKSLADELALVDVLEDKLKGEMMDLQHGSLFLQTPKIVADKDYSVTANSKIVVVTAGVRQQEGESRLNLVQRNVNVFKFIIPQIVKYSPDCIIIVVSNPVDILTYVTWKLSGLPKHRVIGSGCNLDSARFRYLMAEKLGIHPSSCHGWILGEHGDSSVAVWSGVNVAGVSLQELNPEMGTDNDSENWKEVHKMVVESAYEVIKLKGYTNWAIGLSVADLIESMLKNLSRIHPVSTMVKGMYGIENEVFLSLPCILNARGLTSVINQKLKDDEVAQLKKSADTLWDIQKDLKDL

Compound	IC50 [1] [nM]	inhibition (Sus scrofa)	IC50 (MIA PaCa-2) [nM]	IC50 [2] [nM]	inhibition [3]	IC50 [4] [nM]	IC50 [5] [nM]	IC50 (A673) [nM]
Cc1ccc(C#Cc2cccc(-c3nn(-c4nc(C(=O)O)cs4)c(CCC4CC4)c3Cc3ccc(S(N)(=O)=O)c(F)c3)c2)o1	52	inactive	137	95	Active	547	417	137
NS(=O)(=O)c1ccc(Cc2c(-c3cccc(-c4ccccc4)c3)nn(-c3nc(C(=O)O)cs3)c2CC2CC2)cc1F	25	inactive	3380	150	Active	613	867	1140
NS(=O)(=O)c1ccc(Cc2c(-c3ccc(F)c(/C=C/C4CC4)c3)nn(-c3nc(C(=O)O)cs3)c2CC2CC2)cc1F	15	inactive	837	134	Active	320	231	833
Cc1nc(C#Cc2cccc(-c3nn(-c4nc(C(=O)O)cs4)c(CCC4CC4)c3Cc3ccc(S(N)(=O)=O)c(F)c3)c2)cs1	24	inactive	219	90	Active	300	253	219
NS(=O)(=O)c1ccc(Cc2c(-c3ccc(F)c(-c4ccccc4)c3)nn(-c3nc(C(=O)O)cs3)c2CC2CC2)cc1	23	inactive	8450	401	Active	835	1220	2650
NS(=O)(=O)c1ccc(Cc2c(-c3ccc(F)c(C#CCC4CCCO4)c3)nn(-c3nc(C(=O)O)cs3)c2CC2CC2)cc1F (centres undefined)	9	inactive	1220	178	Active	933	937	1380
Cc1ncc(C#Cc2cccc(-c3nn(-c4nc(C(=O)O)cs4)c(CC4CC4)c3Cc3ccc(S(N)(=O)=O)c(F)c3)c2)s1	43	inactive	641	38	Active	713	720	532
CC(C)(C)/C=C/c1cc(-c2nn(-c3nc(C(=O)O)cs3)c(CC3CC3)c2Cc2ccc(S(N)(=O)=O)c(F)c2)ccc1F	59	inactive	1900	112	Active	361	255	2260
CC(C)c1ccc(C#Cc2cccc(-c3nn(-c4nc(C(=O)O)cs4)c(CC4CC4)c3Cc3ccc(S(N)(=O)=O)c(F)c3)c2)s1	385	inactive	590	179	Active	296	203	528
Cc1cnc(C#Cc2cccc(-c3nn(-c4nc(C(=O)O)cs4)c(CCC4CC4)c3Cc3ccc(S(N)(=O)=O)c(F)c3)c2)s1	33	inactive	173	84	Active	364	417	180
Cc1cc(C#Cc2cccc(-c3nn(-c4nc(C(=O)O)cs4)c(CC4CC4)c3Cc3ccc(S(N)(=O)=O)c(F)c3)c2)cs1	87	inactive	332	95	Active	494	657	359
CC#Cc1cc(-c2nn(-c3nc(C(=O)O)cs3)c(CC3CC3)c2Cc2ccc(S(N)(=O)=O)c(F)c2)ccc1F	11	inactive	322	119	Active	505	450	332
CC(C)C#Cc1cc(-c2nn(-c3nc(C(=O)O)cs3)c(CC3CC3)c2Cc2ccc(S(N)(=O)=O)c(F)c2)ccc1F	21	inactive	756	2050	Active	284	487	1010

From ChEMBL document CHEMBL4665801, “Pyrazole-Based Lactate Dehydrogenase Inhibitors with Optimized Cell Activity and Pharmacokinetic Properties” (J Med Chem, 2020)
